Shown is part of a subset that was picked to be rich in hits.
UPR XBP1 act = adaptive UPR (XBP1) activation | CHO-XBP1 luciferase reporter, IRE1-XBP1 UPR activation, luminescence; percent of tunicamycin response, DMSO as zero | activation, % at 20 µM | 0.33% of 330,000 active | AID 463104;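 active = versus positive control, 20 µM dose yields 30% or more activation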;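 note: 100% = tunicamycin at 10 µg/mL and 0% = DMSO only wells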
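Material: CHO cell line with stable XBP1 luciferase reporter; buffer or medium: F12 medium containing 10% fetal bovine serum; compound: single point, 20 µM final compound, 1% DMSO; incubation: 6 h treatment, 37 °C; measured by: glow luminescence from Steady-Glo reagent; evaluation: activation, % of tunicamycin; control set: tunicamycin high, DMSO low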
CHOP inhibitor = CHOP inhibition in unfolded protein response; CHO-K1 CHOP-promoter luciferase, tunicamycin-induced, 15-18 h; inhibition, % at 10 µM; 3.8% of 220,000 active;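 active = compounds that reduced the stress-induced luciferase reporter signal by more than about 70% of percent inhibition, limit read from the data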;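 note: 0% = tunicamycin plus vehicle and 100% = wells without tunicamycin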
A1 inh = inhibitors of the anti-apoptotic protein A1, read as caspase activation. MEF A1-2A-BIM cells, Caspase-Glo 3/7 luminescence, 3 h; percent of clofoctol response, vehicle zero. caspase activation, % (no concentration beside the values). 0.066% of 330,000 active. AID 2462;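 active = over half of replicate activation scores above 10%, or exactly half above 10 with the replicate mean above 10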
CHOP UPR activ = activators of apoptotic arm of unfolded protein response (CHOP); AID 449763; CHO-CHOP luciferase reporter, UPR activation, luminescence; percent of tunicamycin response over DMSO baseline; 0.34% of 330,000 active; activation, % at 10 µM;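 active = at 10 µM dose, activation of 40% or more, normalized to positive control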;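 note: 100% = tunicamycin at 10 µg/mL and 0% = DMSO alone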
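Dosing – one dose, 10 µM in 0.5% DMSO · System – CHO-CHOP cells, stable luciferase reporter of PERK-eIF2a-CHOP signalling · Input – 500 cells/well · Control set – tunicamycin 10 µg/mL final as positive, DMSO-only wells as negative · Timing – 6 h compound treatment, 37 °C · Measure – % activation vs tunicamycin · Technique – luminescence read with Steady-Glo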
UPR CHOP confirm = confirmation of apoptotic unfolded protein response (CHOP) activators | activation, % at 10 µM | CHO-CHOP cells, CHOP-luciferase reporter luminescence; percent of tunicamycin response, DMSO as zero | shares compounds with CHOP UPR activ | 64% of 1,000 active; in the data active = activation above about 33%;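 note: 0% = DMSO wells and 100% = tunicamycin 10 µg/mL wells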
An asterisk follows results filed as active; ? = inconclusive; / = not tested or not shown.

SMILES	UPR XBP1 act	CHOP inhibitor	A1 inh	CHOP UPR activ	UPR CHOP confirm
CN(c1ccc(O)cc1)c1nc(-c2cccs2)cs1	3	60	1	48*	6
C[C@H](CO)N1C[C@H](C)[C@H](CN(C)S(=O)(=O)c2ccccc2)Oc2c(NS(C)(=O)=O)cccc2C1=O	-3	/	0	1	/
O=c1c2c([N+](=O)[O-])cc([N+](=O)[O-])cc2sn1Cc1ccccc1	-5	/	0	8	/
O=C(NNC(=O)C1CC(=O)N(c2ccc3c(c2)OCCO3)C1)c1ccc(F)cc1 (configuration not stated)	0	/	1	1	/
O=C(Nc1ccc(S(=O)(=O)N2CCOCC2)cc1)c1ccc([N+](=O)[O-])o1	-1	-89	1	139*	98*
Nc1cc2c(cc1[N+](=O)[O-])OCCOCCOCCO2	1	7	1	1	/
COc1cccc(/C(O)=C/c2nc3ccc(C(=O)NCCc4cccc(C)c4)cc3[nH]c2=O)c1	0	31	0	2	/
CC(C)(C)NC(=O)COc1ccc2oc3c(c2c1)CCCC3	3	/	0	4	/
CCN1CSC(=S)N(Cc2ccccc2)C1	0	/	-1	86*	91*
CCS(=O)(=O)c1cc([N+](=O)[O-])c(Sc2ccccc2NC(C)=O)s1	1	-183	-1	59*	15
Cc1c(C#N)c(NC(=O)CCl)n(Cc2ccc(F)cc2)c1C	0	-92	1	65*	74*
CCN1C(=O)[C@H]2[C@H]3CN=C(SCc4ccc(C)cc4)N3[C@@](CC)(C(=O)OC)[C@H]2C1=O	-1	/	/	1	/
CCN=C1SC(CC(=O)Nc2ccc(N3CCOCC3)cc2)C(=O)N1CC (configuration not stated)	4	12	0	2	/
CC(C)(C)OC(=O)NCCCC[C@H](NC(=O)c1[nH]cnc1C(=O)Nc1ccc(Cl)cc1)C(=O)OC(C)(C)C	6	-2	1	3	/
Cc1[nH]c2c(C)cccc2c1CCNC(=O)c1ccc2c(c1[N+](=O)[O-])C(=O)c1ccccc1C2=O	2	-1	-1	48*	40*
CC(C)c1nnc(NC(=O)c2nc(S(=O)(=O)Cc3ccc(F)cc3)ncc2Cl)s1	-10	/	?	80*	7
CCOn1c(=O)c[n+]([O-])c2ccccc21	-5	-4	-1	0	/
O=C1/C(=C/c2ccccc2[N+](=O)[O-])COc2ccccc21	-1	95*	2	173*	85*
CC(C)CCNC(=O)c1ccc2c(SCC(=O)O)c3c(nc2c1)CCCC3	-1	-22	2	44*	-1
O=C(N/N=C/c1ccccn1)c1cc(-c2ccc(Cl)cc2)nc2ccccc12	-2	83*	-1	264*	290*
Cc1cc(C(=O)CCl)c(C)n1-c1cccc([N+](=O)[O-])c1	-3	104*	-1	174*	31
CC(=O)NC1c2ccccc2C(=O)N1Cc1ccccc1 (configuration not stated)	-1	/	0	0	/
CCOC(=O)c1cnc(-n2nc(C)cc2C)nc1Nc1ccc(N(C)C)cc1	36*	-111	0	73*	35*
CCc1ccccc1NC(=S)N=Nc1c(O)n(C)c2ccc(S(=O)(=O)N3CCOCC3)cc12	0	-69	-1	51*	53*
CCCCN(C(=O)Cc1ccc2c(c1)OCCO2)c1c(N)n(CC(C)C)c(=O)[nH]c1=O	-4	/	/	0	/
SMILES	UPR XBP1 act	CHOP inhibitor	A1 inh	CHOP UPR activ	UPR CHOP confirm
Cc1ncc(CO)c(CNc2ccc(Oc3ccccc3)cc2)c1O	-5	/	-1	0	/
O=C(O)CC1CCS(=O)(=O)C1 (configuration not stated)	2	-1	0	0	/
CCCCS(=O)(=O)/C=C\C1C2C=CC(C2)C1S(=O)(=O)CCCC (configuration not stated)	-1	9	0	0	/
COc1ccc(CN2C(=O)CCC(C(=O)O)C2c2ccccc2)cc1 (configuration not stated)	0	-6	0	-1	/
Cc1ccc(-c2nc3cc(N)ccc3o2)c(C)c1	-5	54	-6	-1	/
COc1ccc(C(C[N+](=O)[O-])c2c(C)[nH]n(-c3ccccc3)c2=O)cc1 (configuration not stated)	-7	/	-1	89*	0
COc1c(Cl)cc(Cl)cc1/C=C/C(=O)c1ccc(NC(=O)c2cccs2)cc1	12	-116	-1	55*	247*
COc1ccc(NC(=O)c2ccco2)cc1S(=O)(=O)N1CCCCC1	-3	/	0	2	/
O=C(CCNC(=O)c1ccccc1)OCC(=O)c1cccc(Cl)c1	0	8	-1	1	/
CSc1nnc(NC(=O)c2nc(S(=O)(=O)Cc3ccccc3F)ncc2Cl)s1	-9	/	1	44*	77*

From PubChem
